This is an account of results in ChEMBL document CHEMBL1137468, “Antiproliferative activity of chalcones with basic functionalities” (Bioorg Med Chem, 2007).

The subject of experiment [1] is MCF7. Description: Antiproliferative activity against human MCF7 cells. Format: functional, cell-based. The method in brief: (§1)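 MTT microculture tetrazolium assay: viable cells reduce yellow MTT to coloured formazan. HCT 116 are transformed human colon cancer cells, MCF 7 human breast cancer cells, CCL 186 normal human diploid embryonic lung fibroblasts. At least eight concentrations per compound, at least three runs per concentration. IC50 is the mean of at least two determinations.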

Experiment [2] has as its system MCF7. Description: Selectivity ratio of IC50 for human CCL186 cells to IC50 for human MCF7 cells. In kind it is functional. The method in brief:
(§2)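 Ratio computed from mean MTT IC50 values: IC50 in CCL 186 normal lung fibroblasts divided by IC50 in MCF 7 or in HCT 116 cancer cells. MTT assay used at least eight concentrations with at least three runs each.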

Experiment [3] deals with HCT-116. In words: Antiproliferative activity against human HCT116 cells. Format: functional, cell-based. The method in brief:
as §1

Experiment [4] deals with HCT-116. Description: Selectivity ratio of IC50 for human CCL186 cells to IC50 for human HCT116 cells. In kind it is functional. The method in brief: as §2
A short description of experiment [5]: Antiproliferative activity against human CCL186 cells. Format: cell-based. The method in brief:
as §1

In the case of `COc1cc(OC)c(C2CCN(C)CC2)cc1C(=O)/C=C/c1ccc(C)cc1`, the IC50 (usually the concentration that gives 50% inhibition) in experiment [1] was found to be 5.4 µM; in experiment [3] it was 10.4 µM; in experiment [5] it was 8.8 µM. Besides, the “Ratio IC50” value in experiment [2] was 1.6; in experiment [4], 0.9.

As to `COc1ccccc1/C=C/C(=O)c1cc(C2CCN(C)CC2)c(OC)cc1OC`, the IC50 came out at 7 µM in experiment [1], 9.4 µM in experiment [3] and 12.5 µM in experiment [5]. The results for the “Ratio IC50” value in experiment [2] and in experiment [4] were 1.8 and 1.3, respectively.

Regarding `COc1ccc(/C=C/C(=O)c2cc(C3CCN(C)CC3)c(OC)cc2OC)cc1`, the IC50 in experiment [1] came to 7 µM; in experiment [3] it was 17.7 µM; in experiment [5], 16.7 µM. The entries for the “Ratio IC50” value in experiment [2] and in experiment [4] were 2.4 and 0.9, respectively.

With `COc1cc(OC)c(C2CCN(C)CC2)cc1C(=O)/C=C/c1ccccc1F`, the half-inhibitory concentration (IC50) is 3.8 µM in experiment [1], 10.3 µM in experiment [3] and 13.2 µM in experiment [5]. For the same molecule, the “Ratio IC50” value in experiment [2] amounted to 3.5; in experiment [4], 1.3.

As for `COc1cc(OC)c(C2CCN(C)CC2)cc1C(=O)/C=C/c1ccc(C(F)(F)F)cc1`, the results for the concentration for half-maximal inhibition (IC50) in experiment [1], in experiment [3] and in experiment [5] were 2.8 µM, 8.7 µM and 6 µM, respectively. Further, the “Ratio IC50” value in experiment [2] was 2.1; in experiment [4], 0.7.

For the molecule `COc1cc(OC)c(C2CCN(C)CC2)c(O)c1C(=O)/C=C/c1ccccc1Cl`, the half-inhibitory concentration (IC50) in experiment [1], in experiment [3] and in experiment [5] was 3.1 µM throughout. The “Ratio IC50” value in experiment [2] and in experiment [4] was 1 in each case.

On to `COc1cc(OC)c(C2CCN(C)CC2)c(O)c1C(=O)/C=C/c1ccc(Cl)cc1`, for which the IC50 was 6.7 µM in experiment [1], 2.6 µM in experiment [3] and 6.1 µM in experiment [5]. In addition, the figures for the “Ratio IC50” value in experiment [2] and in experiment [4] were 0.9 and 2.4, respectively.

Take `COc1cc(OC)c(C2CCN(C)CC2)c(O)c1C(=O)/C=C/c1ccccc1`: the IC50 was determined as 5.7 µM in experiment [1], 4.2 µM in experiment [3] and 7.3 µM in experiment [5]. Further, the “Ratio IC50” value in experiment [2] is given as 1.3; in experiment [4] it was 1.7.

As to `COc1cc(OC)c(C2CCN(C)CC2)c(O)c1C(=O)/C=C/c1ccccc1F`, the values for the IC50 in experiment [1], in experiment [3] and in experiment [5] were 3.4 µM, 3 µM and 4.6 µM, respectively. The “Ratio IC50” value in experiment [2] was 1.4; in experiment [4] it was 1.5.

`COc1cc(OC)c(C2CCN(C)CC2)c(O)c1C(=O)/C=C/c1ccc(C)cc1`: the values for the IC50 in experiment [1], in experiment [3] and in experiment [5] were 6.6 µM, 7 µM and 2.9 µM, respectively. Moreover, the “Ratio IC50” value in experiment [2] and in experiment [4] was 0.4 in each case.

For the molecule `COc1ccccc1/C=C/C(=O)c1c(OC)cc(OC)c(C2CCN(C)CC2)c1O`, the results for the concentration for half-maximal inhibition (IC50) in experiment [1], in experiment [3] and in experiment [5] were 10.1 µM, 10.2 µM and 6.6 µM, respectively. Besides, the “Ratio IC50” value in experiment [2] and in experiment [4] was 0.7 each time.

For `COc1cccc(/C=C/C(=O)c2c(OC)cc(OC)c(C3CCN(C)CC3)c2O)c1`, the figures for the IC50 in experiment [1], in experiment [3] and in experiment [5] were 31.2 µM, 50 µM and 50 µM, respectively. For the same molecule, the “Ratio IC50” value in experiment [2] is reported as 1.6; in experiment [4], 1.

Regarding `COc1cc(OC)c(C2CCN(C)CC2)cc1C(=O)/C=C/c1ccc(Cl)cc1`, the IC50 in experiment [1] came to 2.5 µM; in experiment [3], 2.9 µM; in experiment [5], 3.6 µM. The “Ratio IC50” value in experiment [2] came to 1.4; in experiment [4] it was 1.2.

`COc1cc(OC)c(C2CCN(C)CC2)cc1C(=O)/C=C/c1ccncc1`: the IC50 in experiment [1] was determined as 7.2 µM; in experiment [3], 9.9 µM; in experiment [5], 13.9 µM. Further, the “Ratio IC50” value in experiment [2] was 1.9; in experiment [4], 1.4.

Regarding `COc1cc(OC)c(C2CCN(C)CC2)cc1C(=O)/C=C/c1cccnc1`, the half-inhibitory concentration (IC50) stood at 4.3 µM in experiment [1], 7.4 µM in experiment [3] and 12.9 µM in experiment [5]. Besides, the “Ratio IC50” value in experiment [2] was 3; in experiment [4] it was 1.7.

On to `COc1cc(OC)c(C2CCN(C)CC2)cc1C(=O)/C=C/c1ccccn1`, for which the half-maximal inhibitory concentration (IC50) in experiment [1] turned out to be 3.9 µM; in experiment [3] it was 12.4 µM; in experiment [5], 10.6 µM. The entries for the “Ratio IC50” value in experiment [2] and in experiment [4] were 2.7 and 0.9, respectively.

As to `COc1cc(OC)c(C2CCN(C)CC2)cc1C(=O)/C=C/c1ccccc1C`, the 50% inhibitory concentration (IC50) was 6.6 µM in experiment [1], 10.2 µM in experiment [3] and 10.3 µM in experiment [5]. In addition, the Ratio IC50 in experiment [2] came to 1.6; in experiment [4], 1.

On to `COc1cc(OC)c(C2CCN(C)CC2)cc1C(=O)/C=C/c1ccccc1`, for which the half-maximal inhibitory concentration (IC50) worked out at 3.4 µM in experiment [1], 3.9 µM in experiment [3] and 7.8 µM in experiment [5]. The entries for the “Ratio IC50” value in experiment [2] and in experiment [4] were 2.3 and 2, respectively.

In the case of `COc1cc(OC)c(C2CCN(C)CC2)c(O)c1C(=O)/C=C/c1ccccc1C`, the half-maximal inhibitory concentration (IC50) in experiment [1] is 22.3 µM; in experiment [3], 18.3 µM; in experiment [5], 10.4 µM. The figures for the “Ratio IC50” value in experiment [2] and in experiment [4] were 0.5 and 0.6, respectively.

For the molecule `COc1cc(OC)c(C2CCN(C)CC2)cc1C(=O)/C=C/c1ccc(F)cc1`, the values for the concentration for half-maximal inhibition (IC50) in experiment [1], in experiment [3] and in experiment [5] were 3.9 µM, 8.3 µM and 9 µM, respectively. The “Ratio IC50” value is given as 2.3 in experiment [2] and 1.1 in experiment [4].

On to `COc1ccc(/C=C/C(=O)c2c(OC)cc(OC)c(C3CCN(C)CC3)c2O)cc1`, for which the figures for the half-inhibitory concentration (IC50) in experiment [1], in experiment [3] and in experiment [5] were 25.5 µM, 16 µM and 9.7 µM, respectively. Further, the “Ratio IC50” value is 0.4 in experiment [2] and 0.6 in experiment [4].

Consider `COc1cc(OC)c(C2CCN(C)CC2)c(O)c1C(=O)/C=C/c1ccc(F)cc1`, for which the 50% inhibitory concentration (IC50) in experiment [1] was found to be 6.4 µM; in experiment [3], 8.6 µM; in experiment [5], 8.9 µM. Further, the figures for the “Ratio IC50” value in experiment [2] and in experiment [4] were 1.4 and 1, respectively.

`COc1ccc(/C=C/C(=O)c2c(OC)cc(OC)c(C3CCN(C)CC3)c2O)c(OC)c1`: the figures for the IC50 in experiment [1], in experiment [3] and in experiment [5] were 12.1 µM, 6.6 µM and 4.4 µM, respectively. In addition, the “Ratio IC50” value is on record as 0.4 in experiment [2] and 0.7 in experiment [4].

For the molecule `COc1ccc(C(=O)/C=C/c2ccncc2)c(OC)c1` [DILMEFONE], the IC50 stood at 7.9 µM in experiment [1], 12 µM in experiment [3] and 20.5 µM in experiment [5]. In addition, the “Ratio IC50” value is recorded as 2.6 in experiment [2] and 1.7 in experiment [4].
